mABHD4 FP = ABHD4 (mouse) inhibition, primary FP screen; Q8VD66; purified mABHD4, FP-Rh probe fluorescence polarization; inhibition, % at 8.92 µM; hit rate 0.54% among 370,000; AID 720543;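 active = inhibition exceeding the mean over every tested compound plus 3 SD, cut at about 30% in these data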;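 also: 0% = plate median of compound wells and 100% = S159A mutant with DMSO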
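Assay system: wild-type mouse ABHD4 protein; compound: single nominal dose of 8.92 µM, 0.89% DMSO final; schedule: 45 min + 60 min at 25 °C; measured by: FP readout, ex 525 nm / em 598 nm; evaluation: % inhibition of FP-Rh probe binding versus controls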
PRMT1 inh = PRMT1 (human) inhibition, primary screen. Q99873. recombinant PRMT1, activity-based probe fluorescence polarization. inhibition, % at 2.79 µM. hit rate 1.3% among 370,000;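 active = inhibition above about 21% made by adding two undisclosed values, limit read from the data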
Target sequence (Q99873 whole entry, looked up): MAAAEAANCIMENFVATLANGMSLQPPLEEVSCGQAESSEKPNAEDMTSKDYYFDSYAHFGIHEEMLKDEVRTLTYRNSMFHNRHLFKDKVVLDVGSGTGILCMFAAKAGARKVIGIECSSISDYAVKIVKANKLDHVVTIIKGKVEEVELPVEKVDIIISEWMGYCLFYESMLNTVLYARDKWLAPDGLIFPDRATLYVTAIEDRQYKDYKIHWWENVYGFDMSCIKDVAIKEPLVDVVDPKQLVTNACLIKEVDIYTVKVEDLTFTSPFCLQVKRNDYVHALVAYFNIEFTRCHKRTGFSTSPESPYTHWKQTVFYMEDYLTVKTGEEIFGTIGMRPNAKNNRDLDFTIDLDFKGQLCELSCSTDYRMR
SIAE inh = human SIAE inhibition, primary screen; Q9HAT2; SIAE FP-Rh probe binding, fluorescence polarization; inhibition, % at 9.66 µM; hit rate 0.69% among 370,000; AID 1053197;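 active = inhibition above a cutoff: mean of compounds within the control limits plus 3 SD of those, cut at about 17% in these data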;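 also: 0% = plate median of compound wells and 100% = probe without SIAE protein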
TCR-CD3 inh = human TCR-CD3 binding inhibition | AID 651800 | hit rate 0.37% among 360,000 | TAMRA-labeled TCR probe fluorescence, biochemical | inhibition, % at 9.4 µM; in the data active = inhibition above about 19%;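 also: recombinant mutant TCR 2C K166C tagged with TAMRA read by polarization; 0% = receptor in buffer alone and 100% = receptor with positive control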
HTRA1 inh = blocks human HTRA1 serine peptidase; recombinant HTRA1, FP-rhodamine activity-based probe, fluorescence polarization; Q92743; inhibition, % at 5.96 µM; hit rate 0.5% among 340,000; in the data active = inhibition above about 36%;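 also: 0% = enzyme with DMSO and 100% = wells lacking enzyme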
PRMT1 inh conf = PRMT1 (human) inhibition, FP confirmation. shares compounds with PRMT1 inh. recombinant His-PRMT1, activity-based probe fluorescence polarization. inhibition, % at 2.79 µM. hit rate 42% among 3,300;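 active = mean inhibition across replicates above the hit cutoff derived for the earlier primary screen, cut at about 22% in these data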
Active calls of the source: *. A selection: hits, their analogues and other compounds. The true share with any hit is near 2.5%.

What do the screens show for `CC(C)(N[C@@H](Cc1c[nH]c2ccccc12)C(=O)NCCc1c[nH]c2ccccc12)C(=O)NC1CCCCC1`?
mABHD4 FP: 4; PRMT1 inh: 2; SIAE inh: 13

How did O=C(Cn1sc2ccccc2c1=O)Nc1ccc(Br)cc1 do in these assays?
mABHD4 FP: 12; PRMT1 inh: 93*; SIAE inh: 1; TCR-CD3 inh: -2; HTRA1 inh: -6; PRMT1 inh conf: 81*

How did O[C@H](COc1cc(F)cc(F)c1)CN1CCC(C(O)(c2ccccc2)c2ccccc2)CC1 do in these assays?
mABHD4 FP: 6; PRMT1 inh: -2; SIAE inh: 4

Results for CC(C)C(=O)N(c1ccc2oc(=O)sc2c1)S(=O)(=O)c1cccs1 ?
mABHD4 FP: -9; PRMT1 inh: 53*; SIAE inh: -10; TCR-CD3 inh: 5; HTRA1 inh: 19; PRMT1 inh conf: 8

What do the screens show for `COc1cccc(=O)c2c(C)n(CC(=O)c3ccccc3)c(C)c12`?
mABHD4 FP: 26; PRMT1 inh: 36*; SIAE inh: 5; TCR-CD3 inh: 6; HTRA1 inh: 29; PRMT1 inh conf: 8

How did CC1=C(C(=O)Nc2ccccc2)C(c2ccc(O)cc2)N2C(=O)CSC2=N1 (centres undefined) do in these assays?
mABHD4 FP: -58; PRMT1 inh: 26*; SIAE inh: -75; TCR-CD3 inh: 8; HTRA1 inh: -8; PRMT1 inh conf: 29*

Results for CC(C)n1c(=S)[nH]c2c1c(=O)[nH]c(=O)n2C ?
mABHD4 FP: 4; PRMT1 inh: 45*; SIAE inh: 7; TCR-CD3 inh: 0; HTRA1 inh: 3; PRMT1 inh conf: 47*

What do the screens show for `CCN(CC)C(=O)c1sc2nc(-c3cccs3)cc(-c3cccs3)c2c1N`?
mABHD4 FP: -1; PRMT1 inh: 57*; SIAE inh: -15; TCR-CD3 inh: 5; HTRA1 inh: -29; PRMT1 inh conf: 13

Results for O=C1CC2c3cc(-c4cc5ccccc5o4)ccc3CCN2C(=O)CN1Cc1ccccc1 (centres undefined) ?
mABHD4 FP: -20; PRMT1 inh: -1; SIAE inh: -5; TCR-CD3 inh: -5

How did CC1(C)CC(=O)C2=C(C1)OC(N)=C(C#N)[C@@H]2c1ccccc1[N+](=O)[O-] do in these assays?
mABHD4 FP: -8; PRMT1 inh: 44*; SIAE inh: -3; TCR-CD3 inh: -5; HTRA1 inh: 0; PRMT1 inh conf: 0

Results for COc1cccc(/C=N/N2C(=O)CSC2=S)c1O ?
mABHD4 FP: 18; PRMT1 inh: 38*; SIAE inh: -7; TCR-CD3 inh: 10; HTRA1 inh: 14; PRMT1 inh conf: 53*

How did COc1cccc2c(SCC(=O)N/N=C/c3ccc(O)cc3O)cc(C)nc12 do in these assays?
mABHD4 FP: -3; PRMT1 inh: 46*; SIAE inh: -2; TCR-CD3 inh: 10; HTRA1 inh: -3; PRMT1 inh conf: 0

How did Cc1ccc(C2(C)NC(=O)N(CC(=O)Nc3nc(-c4ccccn4)cs3)C2=O)cc1 (centres undefined) do in these assays?
mABHD4 FP: -27; PRMT1 inh: 26*; SIAE inh: 8; TCR-CD3 inh: -13; HTRA1 inh: -2; PRMT1 inh conf: 38*

What do the screens show for `CC(C)(C)c1ccc(/C=N/Nc2ccc(C(=O)O)cc2)cc1`?
mABHD4 FP: 3; PRMT1 inh: 6; SIAE inh: 3; TCR-CD3 inh: 2; HTRA1 inh: -9

Results for COc1ccc(OC)c2cc3ccccc3cc12 ?
mABHD4 FP: 23; PRMT1 inh: 29*; SIAE inh: 4; TCR-CD3 inh: 1; HTRA1 inh: 33; PRMT1 inh conf: 70*

Results for CCCCNc1cccc2c1S(=O)(=O)N[C@H](C)CO2 ?
mABHD4 FP: -4; PRMT1 inh: -2; SIAE inh: 0; TCR-CD3 inh: 3

Results for Cc1nc2c([nH]1)C1(CCN(Cc3ccccc3)CC1)C(C#N)=C(N)O2 ?
mABHD4 FP: 4; PRMT1 inh: 42*; SIAE inh: -3; TCR-CD3 inh: 14; HTRA1 inh: -1; PRMT1 inh conf: 2

How did CN1CCN(C2=C(NS(=O)(=O)c3cccs3)C(=O)c3ccccc3C2=O)CC1 do in these assays?
mABHD4 FP: 3; PRMT1 inh: -4; SIAE inh: -3; TCR-CD3 inh: 1; HTRA1 inh: 1

Results for Cc1ccccc1N1C(=O)CC(Sc2nnc(-c3ccccc3)o2)C1=O (centres undefined) ?
mABHD4 FP: -8; PRMT1 inh: 83*; SIAE inh: -4; TCR-CD3 inh: -8; HTRA1 inh: -1; PRMT1 inh conf: 68*

How did Cc1ccc(C(=O)c2coc3ccc(O)c(Cl)c23)cc1 do in these assays?
mABHD4 FP: -21; PRMT1 inh: 3; SIAE inh: 1; TCR-CD3 inh: 1; HTRA1 inh: -8

What do the screens show for `Nc1ncc2c(n1)CC(c1ccco1)CC2=O` (centres undefined)?
mABHD4 FP: 12; PRMT1 inh: 28*; SIAE inh: 16; TCR-CD3 inh: -5; HTRA1 inh: 9; PRMT1 inh conf: 4

What do the screens show for `COc1cc(/C=C2\CCCc3c2nc2ccccc2c3C(=O)O)cc(Br)c1O`?
mABHD4 FP: 18; PRMT1 inh: 3; SIAE inh: 2; TCR-CD3 inh: 5; HTRA1 inh: -16

How did CCOC(=O)C1=C(C)N=c2s/c(=C\c3ccc(C(=O)O)cc3)c(=O)n2C1c1ccc(F)cc1 (centres undefined) do in these assays?
mABHD4 FP: 1; PRMT1 inh: 13; SIAE inh: -1; TCR-CD3 inh: -6; HTRA1 inh: -2

How did CCOc1ccc(N2C(=O)C3Sc4[nH]c(=O)sc4C(/C=C/c4ccccc4)C3C2=O)cc1 (centres undefined) do in these assays?
mABHD4 FP: 5; PRMT1 inh: 27*; SIAE inh: 9; TCR-CD3 inh: -6; HTRA1 inh: -3; PRMT1 inh conf: 3

Results for Nc1nc(SCC(=O)Nc2ccc(C(F)(F)F)cc2)[nH]c(=O)c1NC(=O)c1ccc(F)c(F)c1 ?
mABHD4 FP: 3; PRMT1 inh: 1; SIAE inh: -34; TCR-CD3 inh: -4; HTRA1 inh: 5

How did COC(=O)c1ccc2nc(-c3ccco3)c(Cc3ccccc3OC)n2c1 do in these assays?
mABHD4 FP: -10; PRMT1 inh: 44*; SIAE inh: 0; TCR-CD3 inh: -2; PRMT1 inh conf: 28*

How did CC1CCCC(NC(=O)NC(=O)CCl)C1C (centres undefined) do in these assays?
mABHD4 FP: 3; PRMT1 inh: 0; SIAE inh: -2; TCR-CD3 inh: 11; HTRA1 inh: 2

Results for Cc1c(/C=N/NC(N)=O)c2ccccn2c1C(=O)c1ccc(F)cc1 ?
mABHD4 FP: -4; PRMT1 inh: -3; SIAE inh: 13; TCR-CD3 inh: -5; HTRA1 inh: -5

What do the screens show for `O=C1c2cccc3cccc(c23)C(=O)N1Cc1cccnc1`?
mABHD4 FP: 2; PRMT1 inh: 2; SIAE inh: -13; TCR-CD3 inh: 4; HTRA1 inh: 1

What do the screens show for `Clc1cccc(Cc2c(-c3ccco3)nc3ccc(Br)cn23)c1`?
mABHD4 FP: 1; PRMT1 inh: 34*; SIAE inh: -7; TCR-CD3 inh: -5; PRMT1 inh conf: 13

Compound activity: PubChem BioAssay, The Scripps Research Institute Molecular Screening Center
